Reference: ChEMBL document CHEMBL1122715, “beta-Lapachone: synthesis of derivatives and activities in tumor models” (1984)
Converted amounts (≈) assume the structure as drawn.

Columns and labels:
Mus musculus = test: Maximum tolerated dose (MTD, po) in uninfected NMRI mice
[1] = test system: Avian myeloblastosis virus; test: In vitro inhibition of RNA dependent DNA polymerase of Avian myeloblastosis virus (AMV); type: functional; settings: read-out: ED50
In short: (§1)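 Reverse transcriptase activity assayed with poly(rA)·oligo(dT) or poly(rC)·oligo(dG) template-primer (20 μg/mL) and [³H]dTTP or [³H]dGTP substrate (20 μM, […]); inhibition read as loss of labelled nucleotide incorporation.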

[2] = test system: Rauscher murine leukemia virus; test: In vitro inhibition of RNA dependent DNA polymerase of Rauscher leukemia virus (RLV); type: functional; settings: read-out: ED50
In short: as §1

SMILES | MTD (Mus musculus) | EC50 [1] | EC50 [2]
Cc1ccc2c(c1)C(=O)C(=O)C1=C2OC(C)(C)CC1 | >2500 mg/kg |  | 
O=C1C(=O)c2ccccc2C2=C1CCC1(CCCC1)O2 | >2500 mg/kg | 3 µg/mL (≈ 11.2 µM) | 
CCC1(CC)CCC2=C(O1)c1ccccc1C(=O)C2=O | 2500 mg/kg | 2 µg/mL (≈ 7.4 µM) | 
CCC1(C)CCC2=C(O1)c1ccccc1C(=O)C2=O (stereo unspecified) | 125 mg/kg | < 2 µg/mL | 
CC1(C)CCC2=C(O1)c1ccc(Cl)cc1C(=O)C2=O | >2500 mg/kg |  | 
CC1(c2ccccc2)CCC2=C(O1)c1ccccc1C(=O)C2=O (stereo unspecified) | >2500 mg/kg | 2 µg/mL (≈ 6.57 µM) | 2 µg/mL (≈ 6.57 µM)
O=C1C(=O)c2ccccc2C2=C1CCC1(CCCCCC1)O2 |  | 15 µg/mL (≈ 50.6 µM) | 
O=C1C(=O)c2ccccc2C2=C1CCC(c1ccccc1)O2 (stereo unspecified) | >2500 mg/kg | < 2 µg/mL | 
CC1(C)CCC2=C(O1)c1ccccc1C(=O)C2=O [LAPACHONE] | 1250 mg/kg | < 2 µg/mL | < 2 µg/mL
COc1cc2c(cc1OC)C1=C(CCC(C)(C)O1)C(=O)C2=O | >1250 mg/kg | 5 µg/mL (≈ 16.5 µM) | 
O=C1C(=O)c2ccccc2C2=C1CCC1(CCCCC1)O2 | >2500 mg/kg | 3 µg/mL (≈ 10.6 µM) | 
